Measurements as given in the EternaBench riboswitch data.

System: MS2 coat protein
Test: apparent Kd, MS2 coat protein; higher = weaker binding; RNA-MaP array; FMN 200 µM where present
In short: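 Each design was made on Illumina sequencing-chip clusters by stalled E. coli RNA polymerase and titrated with SNAP-549-labelled MS2 coat protein from 0.7 or 1.5 nM, doubling to 3 µM, in the absence and then the presence of constant ligand. The buffer was 100 mM Tris-HCl pH 7.5, 80 mM KCl, 4 mM MgCl2, BSA, DTT, yeast tRNA and Tween-20. The apparent Kd is the median of filtered per-cluster fits of binding curves, with green signal normalised to red-channel RNA signal and control-cluster median Fmax.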

[1] = designed as: OFF switch for flavin mononucleotide, no ligand
[2] = ligand present: flavin mononucleotide, designed as: OFF switch for flavin mononucleotide
[3] = designed as: ON switch for flavin mononucleotide, no ligand
[4] = ligand present: flavin mononucleotide, designed as: ON switch for flavin mononucleotide

Sequence	apparent Kd [1]	apparent Kd [2]	apparent Kd [3]	apparent Kd [4]
GAUAGGACAGAGAAGGACGUAGCUAGAGAUACUAGCAUAAGAACCUUUACAUGAGGAUCACCCAUGUAGGAUAUCUGUCCUAUC	5.88 nM	6.89 nM		
GUAUACGAUGAGGAUAUAUGAUAUCAAAGCAUCAUAGAAGGCAUCACAUGAGGAUCACCCAUGUGAUCUUCUUU	18.1 nM	65.2 nM		
UUACAGCACGGGUAGGAUAUGUAGGGUGGUACAUGAGGAUCACCCAUGUAUCCACCCUUCUAACGGCAGAAGGGCCUGUCGCUGC			31.8 nM	20.9 nM
UUAAUUUAAUGAUAUUAUGACAUUAGAAGGCUGUACAUGUUGAUACAUGAGGAUCACCCAUGUAUAGAGGAUAUAGACAAUUUU	33.2 nM	89 nM		
AACAUACAUGAGGAUCACCCAUGUUCCGGCAGGCUAGGAUAUCAAUCGAAAGUGUUAUAAUGAGAAGGAGCAUAAA			49 nM	29.4 nM
AUGCCGUGCAGAGCGCGACGGCGAACAUGAGGAUCACCCAUGUAGGAUAUACUACACAAAGUGUAGUAGAAGGACGUGCAACAC	25.5 nM	34.7 nM		
AACUGACAUGAGGAUCACCCAUGUCAGGAUAUGACUUGAUAGAAAAUAAAAUAUCAUGUCAGAAGGGACAUGGA	23.8 nM	33.3 nM		
UAGCUUGACGCAGGAUAUCCAGGGCUGAGAUGAGGAGAAGGGCGCCAAACAUGAGGAUCACCCAUGUAUUAUGCAGGGUCCUCA	336 nM	315 nM		
AGUGCUAUGUAGAAGGCAGAUCUGAUUCAGAUCUGAGGAUAUACAUGAGGAUCACCCAUGUUAUGCACCAGCACGAGAGUGCAG	9.24 nM	22.6 nM		
CAAUGGGCGGUAGGAUAUCCGGUGUUUGGCAAAGGAGAAGGACUCACCAUACAUGAGGAUCACCCAUGUGAAGCGGGUCCUCAA	8.48 nM	10.1 nM		
AUGGUACAUGAGGAUCACCCAUGUUAGGAUAUCGCGUGAGGUAAAACUUACACACACACGAGAAGGGACGACAU	65.2 nM	46.7 nM		
UCGCUCCGUGUAGGAUAUCGCCGUUCUACUCGGCGAGAAGGACAUGAGGAUCACCCAUGUAUGUUAUUAUCACGUGUGGCGCGC	18.5 nM	29.5 nM		
UGAUGUAAAGAGAAGGGCUACUGGUUGAAACCUGCGGCCUCUGGAACAUGAGGAUCACCCAUGUAGCAGGAUAUCUUUGCGUCA	169 nM	31.4 nM		
GGUUAUAUAACAUGAGGAUCACCCAUGUGAGUGGUCCGAAUAUAGGAUAUCCACACGAGAAGUGUGGAGAAGGAUAAUUUAUUA	40.7 nM	206 nM		
AUCCGUCGUGUGAGGAUAUAAGAGUUCAAGGUUGUUUAGAAGGUACAUGAGGAUCACCCAUGUCACCCUGAUUG	14.9 nM	14.9 nM		
UGAUCUAGCGGAGGAUAUACAUGAGGAUCACCCAUGUAGAUAUCAUGACCGUAGUCGUGUAUCGUGUAGAAGGCCGCUAGAUCU	12.7 nM	24 nM		
GUCAGCUCGUGAGGAUAUACAACACUGCUUCGGCAGUGUAUUAAGAUCACAUGAGGAUCACCCAUGUAGAAGGCAGGAGCUGAU	15.7 nM	250 nM		
CUUCGUAUAGAGGAUAUAGGUUACUGCGGUAUCCUAGAAGGCUGUACAUGAGGAUCACCCAUGUACUUCAGAUC	13.9 nM	18.2 nM		

Sequence	apparent Kd [1]	apparent Kd [2]	apparent Kd [3]	apparent Kd [4]
AAAAUGUGAGGAUAUUAGUUGUACGUCAAUAGACGUAUAAGUGAGAAGGCACAUGAGGAUCACCCAUGUUCCUG	20.6 nM	112 nM		
GGAGCCGGCACGGAGGAUAUUCAUAUUAAAACAUGAGGAUCACCCAUGUAGGCCAGAAGGCCUUGGGAGAAGGCCGAUCGGCUCG			450 nM	29.7 nM
CAGUCUACAGGAUAUACAUGAGGAUCACCCAUGUAAAUUCACUUUCGAUAGUCUACAUGUAGAAGGGUAGACUG	15.5 nM	18.6 nM		
GGAGCCGGCACCGAGGAUAUUCAUAUUAAAACAUGAGGAUCACCCAUGUAGGCCAGAAGGCCUUGGGAGAAGGCGGACCGGCUCG			654 nM	31.1 nM
AAAAAACAUGAGGAUCACCCAUGUCAAAAGACAUGAGGAUAUGUACAGACUUCGGUCUGUACAGAAGGCAUGUAAA			321 nM	30.8 nM
UCCGAACAUGAGGAUCACCCAUGUCUAAUACGUCAAGGAUAUGGGCGCGGAGAACCGCAACCAGAAGGUGAGAAAU			507 nM	89.4 nM
AAUUAUUUUUGAGGAUAUGGUAGUGAAACACUACCAGAAGGCGGAAUAAACAUGAGGAUCACCCAUGUGAGCCUGAUGCUUAUG	22 nM	42.6 nM		
AAGCUGGUAGGAUAUACUAGGGCGAUUAAUACGCCGAUAGUACAUGAGGAUCACCCAUGUAGAAGGGCCAGAAA	27.5 nM	22.1 nM		
ACUUGCUUGCAGAAGGGUGACAUGAGGAUCACCCAUGUAGCGGGCCGGCGUAAAGUCAGCGCGCCACAGGAUAUGCAGGCCUCG			25.2 nM	58.5 nM
AUCAGCUCGUCAGGAUAUACGUCACCGCGUCAGCAGUGUGGUAAGAUCACAUGAGGAUCACCCAUGUAGAAGGGACGAGCUGAU	13.6 nM	237 nM		
UUACAGUGCGGGUAGGAUAUGUAGGGUGGUACAUGAGGAUCACCCAUGUAUCCACCCUUCGACCGGCAGAAGGGCCUGUCACUAC			17.1 nM	20.5 nM
AAAAAGUGAGGAUAUACAUGAGGAUCACCCAUGUGAAAGUCGAAAAAAAAGACAAGAAGUAGAAGGCACAAAAA	30.4 nM	34.9 nM		
CCCGACCAGAAGUCGGUACGGAGGAGAAGGCGCCUCCUGGGUCCACAUGAGGAUCACCCAUGUGGCGAGGAUAUCCUCAGUUUU	13.7 nM	119 nM		
AAGAAACAUGAGGAUCACCCAUGUCAGGAUAUGCAAGACUGACGAAAGUCAGUCAAAAGCAGAAGGGACUAGAA	57.2 nM	76.6 nM		
CACUGCAUGUAAGGAUAUCGACUGGAUAACAGUCGAGAAGGUACAUGAGGAUCACCCAUGUAAGCAGUGAAUAAUAAUAAUAAU	13.2 nM	25.2 nM		
GGGUACAUCGGAGGAUAUCAUGUAAAUACAUGAGGAUCACCCAUGUCGAUAGAGACAUCGGAGAUUGAGAAGGCCGAUGUACCG			41.7 nM	300 nM
UGGUACUAGGGAGGAUAUGGGAAAAUACAUGAGGAUCACCCAUGUUUAAGAAUGCCGAGAGGCAACUAGAAGGCCCUAGUACCU			16.2 nM	5.26 nM
UCCUCUUUGAAGAAGGCGUGGCCAUGCAAGCCGCGAGGAUAUUCACAUGAGGAUCACCCAUGUGGAUUUCAGUCCGCUCAAAAC	13.4 nM	68 nM		
